ChEMBL document CHEMBL1961794, “Regulation of circadian behaviour and metabolism by synthetic REV-ERB agonists” (Nature, 2012)
Activity calls are given as the source filed them. The calls are words filed in the database; no cut-off is given here.

Tests used:
[1] = target: Nuclear receptor subfamily 1 group D member 2 (Homo sapiens, UniProt Q14995); test: Increased REV-ERB-beta LBD dependent repressor activity in HEK293 cell reporter assay; type: cell-based
[2] = target: Nuclear receptor subfamily 1 group D member 1 (Homo sapiens) (UniProt P20393); test: Recruitment of co-repressor NcoR1 to REV-ERB-alpha; type: functional
Method in brief: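 Biochemical corepressor-interaction assay using Luminex bead technology, measuring compound-dependent recruitment of an NCoR CoRNR box peptide to REV-ERBα. Mean ± s.e.m., n=3.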

[3] = Plasma concentration after 1 hour at 10mg/kg ip dose (10mg/ml suspension in 10%DMSO/10%Tween80); type: ADME, organism-based; settings: mouse, read-out: Conc_plasma
Method in brief: (§1)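 Mice received a single 10 mg/kg i.p. dose as a 10 mg/ml suspension in DMSO/Tween80/water (10/10/80). Plasma was sampled at 1, 2, 4 and 8 h post-injection and drug concentration reported in μM. Mean ± s.e.m., n=3.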

[4] = Plasma concentration after 8 hours at 10mg/kg ip dose (10mg/ml suspension in 10%DMSO/10%Tween80); type: ADME, organism-based; settings: mouse, read-out: Conc_plasma; method in brief: as §1
[5] = Plasma concentration after 2 hours at 100mg/kg ip dose (10mg/ml solution in 15% Cremophor); type: ADME, organism-based; settings: mouse, read-out: Conc_plasma
Method in brief: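 Single 100 mg/kg i.p. dose given to mice as a 10 mg/ml solution in 15% Cremophor. Plasma drug concentration (μM) was measured at 2 and 8 h post-injection. Mean ± s.e.m., n=3.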

Mus musculus [6] = test: Decreased expression of REV-ERB responsive gene Cyp7a1 in mouse liver after 6 days at 100 mg/kg; type: functional, organism-based; parameters: dose 100 mg/kg
Mus musculus [7] = test: Decreased expression of REV-ERB responsive gene Serpine1 in mouse liver after 6 days at 100 mg/kg; type: functional, organism-based; parameters: dose 100 mg/kg
[8] = target: Thyroid hormone receptor beta (Homo sapiens) (UniProt P10828); test: Effect on THRB(NR1A2) dependent reporter activity in HEK293 cells at 20 uM; type: cell-based
Method in brief: (§2)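 Cotransfection assay in HEK293 cells with Gal4 DNA-binding domain–nuclear receptor fusions, covering a panel of all 48 human nuclear receptors. Compounds were tested at 20 μM, with reporter luciferase as the read-out. Mean ± s.e.m., n=3.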

[9] = target: Retinoic acid receptor gamma (Homo sapiens) (UniProt P13631); test: Effect on RARG(NR1B3) dependent reporter activity in HEK293 cells at 20 uM; type: cell-based
Method in brief: (§3)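 Specificity panel covering all 48 human nuclear receptors. HEK293 cells cotransfected with Gal4 DNA-binding domain–nuclear receptor fusions and a luciferase reporter. Compound tested at a single 20 μM concentration. Mean ± s.e.m., n=3.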

[10] = target: Peroxisome proliferator-activated receptor delta (Homo sapiens) (UniProt Q03181); test: Effect on PPARD(NR1C2) dependent reporter activity in HEK293 cells at 20 uM; type: cell-based; method in brief: as §3
[11] = target: Peroxisome proliferator-activated receptor gamma (Homo sapiens) (UniProt P37231); test: Effect on PPARG(NR1C3) dependent reporter activity in HEK293 cells at 20 uM; type: cell-based; method in brief: as §3
[12] = target: Nuclear receptor ROR-alpha (Homo sapiens) (UniProt P35398); test: Effect on RORA(NR1F1) dependent reporter activity in HEK293 cells at 20 uM; type: cell-based; method in brief: as §3
[13] = target: Oxysterols receptor LXR-beta (Homo sapiens) (UniProt P55055); test: Effect on LXRB(NR1H2) dependent reporter activity in HEK293 cells at 20 uM; type: cell-based; method in brief: as §3
[14] = target: Bile acid receptor (Homo sapiens) (UniProt Q96RI1); test: Effect on BAR(NR1H4) dependent reporter activity in HEK293 cells at 20 uM; type: cell-based; method in brief: as §3
[15] = target: Hepatocyte nuclear factor 4-gamma (Homo sapiens) (UniProt Q14541); test: Effect on HNF4G(NR2A2) dependent reporter activity in HEK293 cells at 20 uM; type: cell-based; method in brief: as §3
[16] = target: Retinoic acid receptor RXR-alpha (Homo sapiens) (UniProt P19793); test: Effect on RXRA(NR2B1) dependent reporter activity in HEK293 cells at 20 uM; type: cell-based; method in brief: as §3
[17] = target: Retinoic acid receptor RXR-beta (Homo sapiens) (UniProt P28702); test: Effect on RXRB(NR2B2) dependent reporter activity in HEK293 cells at 20 uM; type: cell-based; method in brief: as §3
[18] = target: Retinoic acid receptor RXR-gamma (Homo sapiens) (UniProt P48443); test: Effect on RXRG(NR2B3) dependent reporter activity in HEK293 cells at 20 uM; type: cell-based; method in brief: as §3
[19] = target: Nuclear receptor subfamily 2 group E member 1 (Homo sapiens) (UniProt Q9Y466); test: Effect on TLX(NR2E1) dependent reporter activity in HEK293 cells at 20 uM; type: cell-based; method in brief: as §2
[20] = target: COUP transcription factor 2 (Homo sapiens) (UniProt P24468); test: Effect on TFCOUP2(NR2F2) dependent reporter activity in HEK293 cells at 20 uM; type: cell-based; method in brief: as §2
[21] = target: Estrogen receptor (Homo sapiens) (UniProt P03372); test: Effect on ESR1(NR3A1) dependent reporter activity in HEK293 cells at 20 uM; type: cell-based; method in brief: as §3
[22] = target: Estrogen receptor beta (Homo sapiens) (UniProt Q92731); test: Effect on ESR2(NR3A2) dependent reporter activity in HEK293 cells at 20 uM; type: cell-based; method in brief: as §3
[23] = target: Steroid hormone receptor ERR1 (Homo sapiens) (UniProt P11474); test: Effect on ERR1(NR3B1) dependent reporter activity in HEK293 cells at 20 uM; type: cell-based; method in brief: as §3
[24] = target: Steroid hormone receptor ERR2 (Homo sapiens) (UniProt O95718); test: Effect on ERR2(NR3B2) dependent reporter activity in HEK293 cells at 20 uM; type: cell-based; method in brief: as §3
[25] = target: Glucocorticoid receptor (Homo sapiens) (UniProt P04150); test: Effect on GCR(NR3C1) dependent reporter activity in HEK293 cells at 20 uM; type: cell-based; method in brief: as §3
[26] = target: Mineralocorticoid receptor (Homo sapiens) (UniProt P08235); test: Effect on MCR(NR3C2) dependent reporter activity in HEK293 cells at 20 uM; type: cell-based; method in brief: as §3
[27] = target: Androgen receptor (Homo sapiens) (UniProt P10275); test: Effect on AR(NR3C4) dependent reporter activity in HEK293 cells at 20 uM; type: cell-based; method in brief: as §3
[28] = target: Nuclear receptor subfamily 4 group A member 2 (Homo sapiens) (UniProt P43354); test: Effect on NURR1(NR4A2) dependent reporter activity in HEK293 cells at 20 uM; type: cell-based; method in brief: as §3
[29] = target: Nuclear receptor subfamily 4 group A member 3 (Homo sapiens) (UniProt Q92570); test: Effect on NOR1(NR4A3) dependent reporter activity in HEK293 cells at 20 uM; type: cell-based; method in brief: as §3
[30] = target: Nuclear receptor subfamily 5 group A member 2 (Homo sapiens) (UniProt O00482); test: Effect on CPF(NR5A2) dependent reporter activity in HEK293 cells at 20 uM; type: cell-based; method in brief: as §3
[31] = target: Nuclear receptor ROR-beta (Homo sapiens) (UniProt Q92753); test: Effect on RORB(NR1F2) dependent reporter activity in HEK293 cells at 20 uM
Nuclear receptor ROR-beta (Homo sapiens), sequence (Q92753 whole entry, looked up): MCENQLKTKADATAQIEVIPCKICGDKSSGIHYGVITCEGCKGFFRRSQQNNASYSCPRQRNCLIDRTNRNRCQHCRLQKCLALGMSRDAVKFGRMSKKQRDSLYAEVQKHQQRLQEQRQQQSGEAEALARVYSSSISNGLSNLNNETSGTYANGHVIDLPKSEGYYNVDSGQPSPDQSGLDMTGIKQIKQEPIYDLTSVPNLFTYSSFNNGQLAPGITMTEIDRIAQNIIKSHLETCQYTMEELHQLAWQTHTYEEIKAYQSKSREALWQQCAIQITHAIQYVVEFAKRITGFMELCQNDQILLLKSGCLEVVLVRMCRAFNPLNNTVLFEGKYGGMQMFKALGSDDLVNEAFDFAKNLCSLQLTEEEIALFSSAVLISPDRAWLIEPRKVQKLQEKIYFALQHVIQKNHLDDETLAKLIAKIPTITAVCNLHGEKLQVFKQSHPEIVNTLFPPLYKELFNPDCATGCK

Bile acid receptor (Homo sapiens), sequence (Q96RI1 whole entry): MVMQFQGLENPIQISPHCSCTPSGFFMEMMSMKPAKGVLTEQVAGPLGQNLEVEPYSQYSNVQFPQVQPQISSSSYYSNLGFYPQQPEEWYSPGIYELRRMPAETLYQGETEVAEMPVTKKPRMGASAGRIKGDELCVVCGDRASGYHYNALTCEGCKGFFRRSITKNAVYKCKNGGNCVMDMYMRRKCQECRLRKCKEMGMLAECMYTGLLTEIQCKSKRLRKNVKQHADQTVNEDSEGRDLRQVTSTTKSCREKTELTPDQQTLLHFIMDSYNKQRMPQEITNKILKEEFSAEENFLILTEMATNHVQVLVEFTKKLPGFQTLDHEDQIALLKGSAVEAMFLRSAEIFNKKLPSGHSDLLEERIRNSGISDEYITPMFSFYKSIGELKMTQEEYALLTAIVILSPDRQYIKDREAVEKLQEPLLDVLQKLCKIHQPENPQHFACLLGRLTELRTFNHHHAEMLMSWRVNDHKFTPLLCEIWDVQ
Peroxisome proliferator-activated receptor delta (Homo sapiens), sequence (Q03181 whole entry): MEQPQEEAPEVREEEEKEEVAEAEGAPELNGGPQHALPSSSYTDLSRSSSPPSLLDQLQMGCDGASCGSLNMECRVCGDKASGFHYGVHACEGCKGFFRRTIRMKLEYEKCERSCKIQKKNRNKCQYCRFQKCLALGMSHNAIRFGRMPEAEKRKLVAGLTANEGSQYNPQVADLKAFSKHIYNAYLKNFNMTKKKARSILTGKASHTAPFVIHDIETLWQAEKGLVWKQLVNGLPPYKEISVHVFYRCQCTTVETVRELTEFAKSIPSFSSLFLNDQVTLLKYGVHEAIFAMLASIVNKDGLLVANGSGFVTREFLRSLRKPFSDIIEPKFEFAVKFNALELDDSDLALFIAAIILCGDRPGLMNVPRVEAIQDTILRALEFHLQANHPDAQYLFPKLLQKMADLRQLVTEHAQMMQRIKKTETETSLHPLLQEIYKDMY
Nuclear receptor subfamily 5 group A member 2 (Homo sapiens), sequence (O00482 whole entry): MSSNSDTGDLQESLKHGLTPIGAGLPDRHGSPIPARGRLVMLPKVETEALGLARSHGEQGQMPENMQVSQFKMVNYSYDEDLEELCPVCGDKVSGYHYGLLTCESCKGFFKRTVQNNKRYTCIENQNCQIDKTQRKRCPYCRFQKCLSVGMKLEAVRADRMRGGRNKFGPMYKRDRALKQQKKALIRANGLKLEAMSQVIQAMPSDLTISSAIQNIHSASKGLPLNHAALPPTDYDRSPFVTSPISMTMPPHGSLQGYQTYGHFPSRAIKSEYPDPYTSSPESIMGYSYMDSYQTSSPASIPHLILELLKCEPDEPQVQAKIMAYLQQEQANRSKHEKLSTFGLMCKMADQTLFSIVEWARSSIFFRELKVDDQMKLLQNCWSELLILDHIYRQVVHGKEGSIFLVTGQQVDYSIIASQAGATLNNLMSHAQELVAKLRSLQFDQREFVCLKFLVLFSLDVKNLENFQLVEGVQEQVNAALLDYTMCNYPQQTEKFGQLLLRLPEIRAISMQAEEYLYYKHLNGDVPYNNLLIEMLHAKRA
Peroxisome proliferator-activated receptor gamma (Homo sapiens), sequence (P37231 whole entry): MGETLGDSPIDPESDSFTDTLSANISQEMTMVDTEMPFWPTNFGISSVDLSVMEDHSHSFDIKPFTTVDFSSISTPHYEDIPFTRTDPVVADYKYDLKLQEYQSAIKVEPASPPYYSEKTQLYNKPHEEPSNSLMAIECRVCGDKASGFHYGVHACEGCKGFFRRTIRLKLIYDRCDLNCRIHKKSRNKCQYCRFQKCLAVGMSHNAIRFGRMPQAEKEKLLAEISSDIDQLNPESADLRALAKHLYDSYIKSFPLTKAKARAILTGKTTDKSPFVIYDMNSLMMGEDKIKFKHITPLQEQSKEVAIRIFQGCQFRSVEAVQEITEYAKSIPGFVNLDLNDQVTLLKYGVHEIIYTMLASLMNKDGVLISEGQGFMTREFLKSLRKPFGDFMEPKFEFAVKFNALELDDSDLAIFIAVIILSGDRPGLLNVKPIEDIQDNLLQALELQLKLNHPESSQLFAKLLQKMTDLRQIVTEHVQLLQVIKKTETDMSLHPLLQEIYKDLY
Oxysterols receptor LXR-beta (Homo sapiens), sequence (P55055 whole entry): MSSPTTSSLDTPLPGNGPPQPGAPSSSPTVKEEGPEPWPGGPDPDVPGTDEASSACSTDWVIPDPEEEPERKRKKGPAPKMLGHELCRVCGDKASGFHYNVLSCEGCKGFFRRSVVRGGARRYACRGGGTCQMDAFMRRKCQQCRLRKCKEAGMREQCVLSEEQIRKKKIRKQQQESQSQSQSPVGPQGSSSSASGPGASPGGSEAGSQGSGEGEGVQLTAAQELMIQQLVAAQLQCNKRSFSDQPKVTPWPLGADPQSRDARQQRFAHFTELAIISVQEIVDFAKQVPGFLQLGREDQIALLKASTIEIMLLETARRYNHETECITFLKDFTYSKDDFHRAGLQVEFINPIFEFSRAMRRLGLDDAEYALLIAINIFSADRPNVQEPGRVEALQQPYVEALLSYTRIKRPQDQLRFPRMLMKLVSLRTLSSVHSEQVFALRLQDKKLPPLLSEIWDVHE
Estrogen receptor (Homo sapiens), sequence (P03372 whole entry): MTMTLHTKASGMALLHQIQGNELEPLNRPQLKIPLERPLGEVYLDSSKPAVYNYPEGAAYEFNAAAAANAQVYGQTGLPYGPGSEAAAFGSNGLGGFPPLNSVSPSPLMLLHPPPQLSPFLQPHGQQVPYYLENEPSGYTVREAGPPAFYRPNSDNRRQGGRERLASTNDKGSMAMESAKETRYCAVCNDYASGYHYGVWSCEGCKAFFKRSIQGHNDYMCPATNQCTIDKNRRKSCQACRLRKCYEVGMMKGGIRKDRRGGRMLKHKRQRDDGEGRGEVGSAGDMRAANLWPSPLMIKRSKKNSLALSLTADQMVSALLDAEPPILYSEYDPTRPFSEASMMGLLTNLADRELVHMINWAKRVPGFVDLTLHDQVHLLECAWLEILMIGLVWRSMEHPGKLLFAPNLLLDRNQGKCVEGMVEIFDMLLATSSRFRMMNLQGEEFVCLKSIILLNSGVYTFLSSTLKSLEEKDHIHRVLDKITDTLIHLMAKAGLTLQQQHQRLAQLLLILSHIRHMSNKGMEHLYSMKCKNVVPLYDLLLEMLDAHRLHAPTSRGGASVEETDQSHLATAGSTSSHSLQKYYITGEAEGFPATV
Retinoic acid receptor RXR-alpha (Homo sapiens), sequence (P19793 whole entry): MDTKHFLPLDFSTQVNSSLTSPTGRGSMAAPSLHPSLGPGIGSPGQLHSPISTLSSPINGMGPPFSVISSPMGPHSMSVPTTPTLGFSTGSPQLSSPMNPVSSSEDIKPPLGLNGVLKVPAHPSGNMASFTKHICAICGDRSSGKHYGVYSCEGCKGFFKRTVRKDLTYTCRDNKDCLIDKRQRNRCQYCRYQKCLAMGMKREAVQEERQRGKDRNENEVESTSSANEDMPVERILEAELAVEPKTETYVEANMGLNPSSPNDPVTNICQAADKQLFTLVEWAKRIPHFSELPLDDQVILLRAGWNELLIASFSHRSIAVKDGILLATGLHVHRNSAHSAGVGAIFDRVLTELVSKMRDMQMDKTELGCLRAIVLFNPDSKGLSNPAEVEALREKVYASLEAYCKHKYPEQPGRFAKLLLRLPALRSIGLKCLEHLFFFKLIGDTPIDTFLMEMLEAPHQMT
Androgen receptor (Homo sapiens), sequence (P10275 whole entry): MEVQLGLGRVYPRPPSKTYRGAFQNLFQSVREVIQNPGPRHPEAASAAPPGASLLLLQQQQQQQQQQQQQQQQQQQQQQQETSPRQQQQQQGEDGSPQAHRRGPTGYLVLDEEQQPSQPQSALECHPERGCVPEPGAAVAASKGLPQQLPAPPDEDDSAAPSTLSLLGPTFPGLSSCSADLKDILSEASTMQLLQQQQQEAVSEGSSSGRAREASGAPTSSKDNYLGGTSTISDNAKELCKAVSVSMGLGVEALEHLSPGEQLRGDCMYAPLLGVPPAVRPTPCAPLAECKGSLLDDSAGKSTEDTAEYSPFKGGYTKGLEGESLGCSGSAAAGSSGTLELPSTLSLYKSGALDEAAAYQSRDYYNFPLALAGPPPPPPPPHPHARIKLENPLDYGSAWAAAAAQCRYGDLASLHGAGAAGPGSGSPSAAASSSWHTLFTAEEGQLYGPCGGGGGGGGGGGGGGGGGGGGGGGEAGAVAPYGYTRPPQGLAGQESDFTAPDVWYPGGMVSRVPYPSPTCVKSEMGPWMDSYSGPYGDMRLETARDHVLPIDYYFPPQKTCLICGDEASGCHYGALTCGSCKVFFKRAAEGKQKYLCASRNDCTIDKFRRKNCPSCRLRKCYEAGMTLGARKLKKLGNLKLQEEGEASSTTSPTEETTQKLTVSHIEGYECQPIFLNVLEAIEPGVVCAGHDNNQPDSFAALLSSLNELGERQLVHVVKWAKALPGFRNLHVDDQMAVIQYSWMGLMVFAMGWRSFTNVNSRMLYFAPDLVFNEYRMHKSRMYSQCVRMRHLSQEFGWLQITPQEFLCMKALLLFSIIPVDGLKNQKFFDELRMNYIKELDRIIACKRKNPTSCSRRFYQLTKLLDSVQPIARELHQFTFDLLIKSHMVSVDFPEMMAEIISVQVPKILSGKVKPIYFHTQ

| Structure (SMILES) | IC50 [1] | NcoR1_recruitment [2] | concentration at 1 h [3] [nM] | concentration at 8 h [4] [nM] | concentration at 2 h [5] [nM] | Reduced_Cyp7a1_gene_exp (Mus musculus [6]) | Reduced_Serpine1_gene_exp (Mus musculus [7]) | inhibition [8] | inhibition [9] | inhibition [10] | inhibition [11] | inhibition [12] | inhibition [13] | inhibition [14] | inhibition [15] | inhibition [16] | inhibition [17] | inhibition [18] | inhibition [19] | inhibition [20] | further results |
| --- | --- | --- | --- | --- | --- | --- | --- | --- | --- | --- | --- | --- | --- | --- | --- | --- | --- | --- | --- | --- | --- |
| CCOC(=O)N1CCC(CN(Cc2ccc(Cl)cc2)Cc2ccc([N+](=O)[O-])s2)C1 (configuration not stated) [SR9009] | 800 nM (agonist) | Dose-dependent effect | 1400 | 130 | 22900 | Active | Active | inactive | inactive | inactive | inactive | inactive | inactive | inactive | inactive | inactive | inactive | inactive | inactive | inactive | inhibition [21]: inactive; inhibition [22]: inactive; inhibition [23]: inactive; inhibition [24]: inactive; inhibition [25]: inactive; inhibition [26]: inactive; inhibition [27]: inactive; inhibition [28]: inactive; inhibition [29]: inactive; inhibition [30]: inactive; inhibition [31]: inactive |
| CCCCCNC(=O)N1CCC(CN(Cc2ccc(Cl)cc2)Cc2ccc([N+](=O)[O-])s2)C1 (configuration not stated) [SR9011] | 560 nM (agonist) | Dose-dependent effect | 1550 | 10 | 15300 | Active | Active | inactive | inactive | inactive | inactive | inactive | inactive | inactive | inactive | inactive | inactive | inactive | inactive | inactive | inhibition [21]: inactive; inhibition [22]: inactive; inhibition [23]: inactive; inhibition [24]: inactive; inhibition [25]: inactive; inhibition [26]: inactive; inhibition [27]: inactive; inhibition [28]: inactive; inhibition [29]: inactive; inhibition [30]: inactive; inhibition [31]: inactive |
